Experimental data reported in article PMC5508980 (Molecular nutrition & food research, 2017).

Columns and labels:
[1] = tested on: Class I HDAC; assay: HDAC activity assay, class I substrate, bovine heart tissue lysate; type: biochemical; settings: 2 hours treatment
Outline: (§1)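 Bovine heart lysate prepared in PBS pH 7.4 with 0.5% Triton X-100, 300 mM NaCl and protease/phosphatase inhibitors, then clarified; 30 µg protein/well in PBS. Test compound at semi-log increasing concentrations for 2 h, then class-specific AMC-acyl-lysine substrate (1 mM DMSO stock) for 2 h at 37 °C.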

[2] = target: recombinant HDAC1 (Homo sapiens, UniProt Q13547); assay: Recombinant HDAC activity assay; type: biochemical; settings: 2 h, read-out: % HDAC activity, Class I HDACs, 1
Sequence of recombinant HDAC1 (Q13547 whole entry): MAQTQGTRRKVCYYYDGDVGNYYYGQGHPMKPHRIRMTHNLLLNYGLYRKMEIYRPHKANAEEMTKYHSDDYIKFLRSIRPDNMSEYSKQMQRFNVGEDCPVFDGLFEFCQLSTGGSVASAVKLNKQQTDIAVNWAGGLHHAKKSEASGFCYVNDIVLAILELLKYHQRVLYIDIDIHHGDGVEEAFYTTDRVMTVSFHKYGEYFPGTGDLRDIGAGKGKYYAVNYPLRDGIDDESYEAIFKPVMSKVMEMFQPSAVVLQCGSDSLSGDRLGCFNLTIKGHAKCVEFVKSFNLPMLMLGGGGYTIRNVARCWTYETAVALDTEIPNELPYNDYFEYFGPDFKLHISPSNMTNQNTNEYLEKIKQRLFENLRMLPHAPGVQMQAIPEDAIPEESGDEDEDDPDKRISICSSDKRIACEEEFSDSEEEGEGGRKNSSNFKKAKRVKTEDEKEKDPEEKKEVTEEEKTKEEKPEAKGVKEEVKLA

[3] = target: recombinant HDAC2 (Homo sapiens, UniProt Q92769); assay: Recombinant HDAC activity assay; type: biochemical; settings: 2 h, read-out: % HDAC activity, Class I HDACs, 2
Sequence of recombinant HDAC2 (Q92769 whole entry): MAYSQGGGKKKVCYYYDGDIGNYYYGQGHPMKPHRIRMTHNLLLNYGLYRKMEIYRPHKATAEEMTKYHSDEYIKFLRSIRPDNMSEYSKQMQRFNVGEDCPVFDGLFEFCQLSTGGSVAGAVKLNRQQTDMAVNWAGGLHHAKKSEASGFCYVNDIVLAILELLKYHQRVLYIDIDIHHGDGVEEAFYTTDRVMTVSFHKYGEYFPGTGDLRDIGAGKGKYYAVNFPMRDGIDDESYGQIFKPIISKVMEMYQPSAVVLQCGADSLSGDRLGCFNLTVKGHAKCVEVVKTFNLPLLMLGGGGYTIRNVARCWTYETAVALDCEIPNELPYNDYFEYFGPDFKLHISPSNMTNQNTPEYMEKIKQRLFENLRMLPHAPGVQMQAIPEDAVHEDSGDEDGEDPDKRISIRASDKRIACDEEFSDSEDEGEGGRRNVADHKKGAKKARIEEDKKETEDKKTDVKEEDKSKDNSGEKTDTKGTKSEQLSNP

[4] = target: recombinant HDAC3 (Homo sapiens, UniProt O15379); assay: Recombinant HDAC activity assay; type: biochemical; settings: 2 h, read-out: % HDAC activity, Class I HDACs, 3
Sequence of recombinant HDAC3 (O15379 whole entry): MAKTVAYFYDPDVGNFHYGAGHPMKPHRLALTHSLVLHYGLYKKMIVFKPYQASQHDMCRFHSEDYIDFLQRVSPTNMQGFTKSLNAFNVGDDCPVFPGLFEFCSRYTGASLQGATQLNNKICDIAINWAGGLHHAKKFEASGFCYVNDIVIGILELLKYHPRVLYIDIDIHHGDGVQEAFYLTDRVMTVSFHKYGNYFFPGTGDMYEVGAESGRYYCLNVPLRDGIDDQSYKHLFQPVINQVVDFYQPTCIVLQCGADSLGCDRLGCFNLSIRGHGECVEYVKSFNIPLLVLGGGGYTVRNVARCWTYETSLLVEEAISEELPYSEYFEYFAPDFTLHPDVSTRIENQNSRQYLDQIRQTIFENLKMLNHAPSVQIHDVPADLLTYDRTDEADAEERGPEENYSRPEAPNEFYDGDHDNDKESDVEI
Sequence of recombinant HDAC3 (Q9Y618 395-489 partner limits assumed): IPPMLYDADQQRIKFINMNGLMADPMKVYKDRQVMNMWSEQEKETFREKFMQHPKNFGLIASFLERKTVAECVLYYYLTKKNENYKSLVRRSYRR

[5] = target: T1, recombinant HDAC8 (Homo sapiens, UniProt Q9BY41); assay: Recombinant HDAC activity assay; type: biochemical; settings: 2 h, read-out: % HDAC activity, Class I HDACs, 8
T1 sequence (Q9BY41 1-377): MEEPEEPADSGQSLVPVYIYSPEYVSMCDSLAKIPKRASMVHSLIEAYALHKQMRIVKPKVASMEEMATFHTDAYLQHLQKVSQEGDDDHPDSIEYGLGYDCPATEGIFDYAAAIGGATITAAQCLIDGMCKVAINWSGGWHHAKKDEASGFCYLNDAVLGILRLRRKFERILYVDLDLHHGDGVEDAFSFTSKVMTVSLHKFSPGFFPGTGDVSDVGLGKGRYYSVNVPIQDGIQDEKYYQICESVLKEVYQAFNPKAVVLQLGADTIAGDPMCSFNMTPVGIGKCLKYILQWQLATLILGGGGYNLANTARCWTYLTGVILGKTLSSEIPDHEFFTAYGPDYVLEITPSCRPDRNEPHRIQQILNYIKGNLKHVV

[6] = target: T2, recombinant HDAC7 (Homo sapiens, UniProt Q8WUI4); assay: Recombinant HDAC activity assay; type: biochemical; settings: recombinant protein incubated with 50 µM compound, 2 hrs
T2 sequence (Q8WUI4 1-952): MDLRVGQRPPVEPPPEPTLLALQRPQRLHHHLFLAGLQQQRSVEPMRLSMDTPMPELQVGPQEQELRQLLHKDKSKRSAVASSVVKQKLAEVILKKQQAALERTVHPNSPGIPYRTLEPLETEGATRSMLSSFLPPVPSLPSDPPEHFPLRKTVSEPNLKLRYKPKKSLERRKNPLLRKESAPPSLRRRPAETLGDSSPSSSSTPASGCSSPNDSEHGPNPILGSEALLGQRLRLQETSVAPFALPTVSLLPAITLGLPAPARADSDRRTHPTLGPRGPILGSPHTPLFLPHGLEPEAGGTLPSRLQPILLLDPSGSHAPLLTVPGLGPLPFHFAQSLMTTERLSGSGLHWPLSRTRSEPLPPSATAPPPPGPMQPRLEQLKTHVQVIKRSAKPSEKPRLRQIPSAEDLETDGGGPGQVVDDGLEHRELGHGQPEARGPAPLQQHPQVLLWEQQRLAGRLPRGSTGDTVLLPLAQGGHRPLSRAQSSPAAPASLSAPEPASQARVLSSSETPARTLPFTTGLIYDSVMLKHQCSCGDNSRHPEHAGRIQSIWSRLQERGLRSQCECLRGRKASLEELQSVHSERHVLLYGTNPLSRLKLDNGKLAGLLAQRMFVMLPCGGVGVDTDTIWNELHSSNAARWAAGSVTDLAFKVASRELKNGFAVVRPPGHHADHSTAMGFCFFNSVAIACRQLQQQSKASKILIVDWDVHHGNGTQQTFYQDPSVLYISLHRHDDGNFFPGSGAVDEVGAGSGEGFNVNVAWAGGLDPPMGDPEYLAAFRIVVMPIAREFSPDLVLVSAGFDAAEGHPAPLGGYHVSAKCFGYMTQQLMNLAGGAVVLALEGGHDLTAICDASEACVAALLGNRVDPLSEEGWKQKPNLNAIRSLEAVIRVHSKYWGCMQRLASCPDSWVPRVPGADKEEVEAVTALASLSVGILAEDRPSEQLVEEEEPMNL

[7] = target: recombinant HDAC5 (Homo sapiens, UniProt Q9UQL6); assay: Recombinant HDAC activity assay; type: biochemical; settings: 2 h, read-out: % HDAC activity, Class IIa HDACs, 5
Sequence of recombinant HDAC5 (Q9UQL6 whole entry): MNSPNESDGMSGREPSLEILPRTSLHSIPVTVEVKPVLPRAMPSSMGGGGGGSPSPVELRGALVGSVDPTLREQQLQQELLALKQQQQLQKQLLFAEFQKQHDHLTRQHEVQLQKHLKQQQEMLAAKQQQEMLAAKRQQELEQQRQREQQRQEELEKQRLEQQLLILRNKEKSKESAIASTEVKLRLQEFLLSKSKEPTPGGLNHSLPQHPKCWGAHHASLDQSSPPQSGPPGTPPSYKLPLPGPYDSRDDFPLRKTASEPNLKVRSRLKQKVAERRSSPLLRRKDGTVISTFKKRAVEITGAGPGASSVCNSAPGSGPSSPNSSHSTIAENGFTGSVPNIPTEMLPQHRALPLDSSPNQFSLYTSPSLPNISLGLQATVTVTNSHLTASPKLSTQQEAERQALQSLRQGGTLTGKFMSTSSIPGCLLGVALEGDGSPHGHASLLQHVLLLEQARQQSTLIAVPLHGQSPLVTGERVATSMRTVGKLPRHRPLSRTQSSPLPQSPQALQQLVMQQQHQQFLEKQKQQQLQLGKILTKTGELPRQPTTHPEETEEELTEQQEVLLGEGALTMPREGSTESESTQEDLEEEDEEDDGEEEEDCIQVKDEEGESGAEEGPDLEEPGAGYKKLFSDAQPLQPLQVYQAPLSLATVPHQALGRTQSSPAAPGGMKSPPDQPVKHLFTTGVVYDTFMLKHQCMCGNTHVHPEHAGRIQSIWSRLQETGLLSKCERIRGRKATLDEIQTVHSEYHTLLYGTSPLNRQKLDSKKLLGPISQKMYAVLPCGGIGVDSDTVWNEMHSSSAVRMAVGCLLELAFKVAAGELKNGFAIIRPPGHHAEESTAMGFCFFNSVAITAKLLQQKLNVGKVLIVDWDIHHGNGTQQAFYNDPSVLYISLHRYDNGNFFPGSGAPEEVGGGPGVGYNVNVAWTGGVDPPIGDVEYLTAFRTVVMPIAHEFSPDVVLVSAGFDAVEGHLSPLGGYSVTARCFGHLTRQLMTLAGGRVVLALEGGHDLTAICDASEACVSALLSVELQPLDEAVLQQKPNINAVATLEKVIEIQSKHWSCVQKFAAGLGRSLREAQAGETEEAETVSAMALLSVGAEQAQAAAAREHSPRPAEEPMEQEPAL

[8] = target: recombinant HDAC9 (Homo sapiens, UniProt Q9UKV0); assay: Recombinant HDAC activity assay; type: biochemical; settings: 2 h, read-out: % HDAC activity, Class IIa HDACs, 9
Sequence of recombinant HDAC9 (Q9UKV0 whole entry): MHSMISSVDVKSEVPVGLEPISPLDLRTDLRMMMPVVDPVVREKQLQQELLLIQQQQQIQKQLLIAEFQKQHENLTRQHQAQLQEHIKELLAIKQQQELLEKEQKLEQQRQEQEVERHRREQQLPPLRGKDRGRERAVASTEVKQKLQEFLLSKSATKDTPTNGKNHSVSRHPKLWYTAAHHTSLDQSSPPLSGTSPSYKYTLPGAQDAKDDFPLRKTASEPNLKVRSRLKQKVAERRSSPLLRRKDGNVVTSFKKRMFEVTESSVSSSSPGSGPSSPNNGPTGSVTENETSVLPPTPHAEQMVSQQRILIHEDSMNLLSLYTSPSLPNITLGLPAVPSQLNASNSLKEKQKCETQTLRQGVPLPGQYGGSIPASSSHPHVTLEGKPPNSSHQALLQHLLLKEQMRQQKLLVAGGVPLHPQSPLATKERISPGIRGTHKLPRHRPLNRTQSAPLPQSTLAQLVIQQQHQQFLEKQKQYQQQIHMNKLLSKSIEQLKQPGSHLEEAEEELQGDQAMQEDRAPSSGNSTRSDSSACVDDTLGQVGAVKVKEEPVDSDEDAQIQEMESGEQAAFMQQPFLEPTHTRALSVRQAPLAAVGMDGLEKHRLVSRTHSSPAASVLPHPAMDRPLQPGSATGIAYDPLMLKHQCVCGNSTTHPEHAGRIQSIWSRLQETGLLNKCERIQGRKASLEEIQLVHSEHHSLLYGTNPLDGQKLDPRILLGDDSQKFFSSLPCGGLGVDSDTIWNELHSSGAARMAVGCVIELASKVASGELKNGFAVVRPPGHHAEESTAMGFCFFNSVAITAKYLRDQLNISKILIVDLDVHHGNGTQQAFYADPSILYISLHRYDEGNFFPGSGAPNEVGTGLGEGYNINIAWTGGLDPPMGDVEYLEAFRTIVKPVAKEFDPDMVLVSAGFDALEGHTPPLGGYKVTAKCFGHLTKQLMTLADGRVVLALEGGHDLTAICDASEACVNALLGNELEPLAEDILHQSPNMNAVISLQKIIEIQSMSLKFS

[9] = target: T3, recombinant HDAC10 (Homo sapiens, UniProt Q969S8); assay: Recombinant HDAC activity assay; type: biochemical; settings: 2 h, read-out: % HDAC activity, Class IIb HDACs, 10
T3 sequence (Q969S8 1-669): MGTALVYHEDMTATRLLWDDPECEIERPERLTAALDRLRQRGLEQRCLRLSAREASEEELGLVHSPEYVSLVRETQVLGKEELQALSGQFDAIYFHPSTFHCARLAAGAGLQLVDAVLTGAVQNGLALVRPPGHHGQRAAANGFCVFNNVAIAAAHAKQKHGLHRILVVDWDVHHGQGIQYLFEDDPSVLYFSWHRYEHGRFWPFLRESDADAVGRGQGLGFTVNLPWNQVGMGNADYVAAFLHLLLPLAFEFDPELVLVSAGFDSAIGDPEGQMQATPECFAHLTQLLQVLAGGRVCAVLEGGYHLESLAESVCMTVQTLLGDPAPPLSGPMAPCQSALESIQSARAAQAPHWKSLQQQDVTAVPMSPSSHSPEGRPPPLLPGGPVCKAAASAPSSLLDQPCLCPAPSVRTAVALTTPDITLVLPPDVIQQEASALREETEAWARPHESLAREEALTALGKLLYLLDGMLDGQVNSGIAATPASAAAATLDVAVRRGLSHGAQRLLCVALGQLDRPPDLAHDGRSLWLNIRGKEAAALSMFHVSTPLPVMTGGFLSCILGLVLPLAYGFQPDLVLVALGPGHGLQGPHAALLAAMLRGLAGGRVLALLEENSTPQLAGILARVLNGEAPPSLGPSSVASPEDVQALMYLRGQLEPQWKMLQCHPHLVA

[10] = tested on: HDAC activity in bovine cardiac tissue; assay: Natural product library screen with class-selective HDAC substrates; type: biochemical; settings: 2 hours treatment
Outline: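 The screen covered 131 natural compounds against bovine cardiac tissue lysate at 30 µg protein/well in PBS (pH 7.4 lysis buffer with Triton X-100 and NaCl). Test compound for 2 h, then separate class I, IIa or IIb fluorogenic acyl-lysine-AMC substrates for 2 h at 37 °C. Developer (Triton X-100, 3 µM TSA, 0.75 mg/ml trypsin) for 20 min; fluorescence read at 360/460 nm.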

[11] = tested on: H9c2 cells; assay: Acetyl-H3K9/14 immunoblot of whole cell extract; type: cell-based, rat; settings: H9c2 myocytes, 50 µM, 2 hours
Outline: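 H9c2 cells were grown in DMEM with 10% FBS and treated at 90% confluence for 2 h with test compound or DMSO, with TSA as positive control. Washed in ice-cold PBS, lysed in PBS pH 7.4 with 0.5% Triton X-100 and 300 mM NaCl plus inhibitors, sonicated and clarified. SDS-PAGE, nitrocellulose, acetyl-H3K9/14 and total H3 antibodies, chemiluminescence; densitometry; ANOVA with Tukey.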

[12] = tested on: Class IIb HDAC; assay: HDAC activity assay, class IIb substrate, bovine heart tissue lysate; type: biochemical; settings: 2 hours treatment
Outline: as §1

[13] = target: T4, recombinant HDAC6 (Homo sapiens, UniProt Q9UBN7); assay: Recombinant HDAC activity assay; type: biochemical; settings: 2 h, read-out: % HDAC activity, Class IIb HDACs, 6
T4 sequence (Q9UBN7 1-1215): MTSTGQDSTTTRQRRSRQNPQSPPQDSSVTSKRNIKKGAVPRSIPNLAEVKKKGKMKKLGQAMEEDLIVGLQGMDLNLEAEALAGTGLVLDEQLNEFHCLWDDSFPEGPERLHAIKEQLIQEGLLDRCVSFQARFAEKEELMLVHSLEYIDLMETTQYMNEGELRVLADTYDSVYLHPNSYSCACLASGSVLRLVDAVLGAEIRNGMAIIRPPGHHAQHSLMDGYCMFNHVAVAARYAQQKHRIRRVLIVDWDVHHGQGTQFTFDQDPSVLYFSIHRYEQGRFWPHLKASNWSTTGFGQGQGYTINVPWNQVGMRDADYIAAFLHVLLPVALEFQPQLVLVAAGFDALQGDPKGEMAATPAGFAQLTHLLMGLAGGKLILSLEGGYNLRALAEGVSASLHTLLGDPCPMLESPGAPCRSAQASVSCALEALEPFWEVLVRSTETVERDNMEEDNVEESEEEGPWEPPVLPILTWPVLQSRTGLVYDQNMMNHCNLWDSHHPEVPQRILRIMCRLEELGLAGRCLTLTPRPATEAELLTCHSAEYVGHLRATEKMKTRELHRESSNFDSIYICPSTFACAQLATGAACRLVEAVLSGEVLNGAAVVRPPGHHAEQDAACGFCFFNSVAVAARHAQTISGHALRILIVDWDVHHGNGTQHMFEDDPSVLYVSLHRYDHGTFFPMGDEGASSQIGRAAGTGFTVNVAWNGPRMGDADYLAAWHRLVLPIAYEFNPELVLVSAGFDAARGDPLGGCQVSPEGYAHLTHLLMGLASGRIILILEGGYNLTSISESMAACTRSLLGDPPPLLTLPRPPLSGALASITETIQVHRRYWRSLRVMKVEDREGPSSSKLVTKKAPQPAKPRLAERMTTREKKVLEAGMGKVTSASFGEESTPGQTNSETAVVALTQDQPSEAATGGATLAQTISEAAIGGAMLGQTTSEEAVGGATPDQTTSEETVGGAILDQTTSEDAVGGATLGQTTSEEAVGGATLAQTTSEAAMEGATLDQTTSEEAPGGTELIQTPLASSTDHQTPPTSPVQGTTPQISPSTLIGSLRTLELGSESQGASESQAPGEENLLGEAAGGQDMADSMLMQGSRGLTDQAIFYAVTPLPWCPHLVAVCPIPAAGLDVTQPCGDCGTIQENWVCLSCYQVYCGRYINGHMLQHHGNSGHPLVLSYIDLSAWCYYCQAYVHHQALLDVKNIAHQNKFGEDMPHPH

SMILES | class I HDAC activity, effect in words [1] | remaining activity at 50 µM [2] [%] | remaining activity at 50 µM [3] [%] | remaining activity at 50 µM [4] [%] | remaining activity at 50 µM [5] [%] | % HDAC activity, Class IIa HDACs, 7 [6] | remaining activity at 50 µM [7] [%] | remaining activity at 50 µM [8] [%] | remaining activity at 50 µM [9] [%] | catalytic HDAC activity across class I, IIa and IIb substrates, effect in words [10] | acetylation of histone 3 on lysine 9/14 (Ac-H3 K9/14) via immunoblot [11] | class IIb HDAC activity, effect in words [12] | remaining activity at 50 µM [13] [%]
O=c1cc(-c2ccc(O)cc2)oc2cc(O)cc(O)c12 [Apigenin] | only inhibit class I HDAC activity | 76.4 | 90.4 | 72.7 | 76.5 | - |  |  |  |  |  |  | 
Cc1cc2c(C(C)C)c(O)c(O)c(C=O)c2c(O)c1-c1c(C)cc2c(C(C)C)c(O)c(O)c(C=O)c2c1O [Gossypol] |  | 42.6 | 15.1 | 42.1 | 40.7 | - | 51.5 | 44.5 | 42.6 | dose-dependent pan-HDAC inhibition | increased |  | 
Oc1cc2c(cc1O)[C@@H]1c3ccc(O)c(O)c3OC[C@]1(O)C2 [Hematoxylin] |  |  |  |  |  | - |  |  |  |  |  | targeted class IIb HDACs for inhibition | 81.8
Nc1ccccc1NC(=O)c1ccc(CNc2nccc(-c3cccnc3)n2)cc1 [MGCD, MGCD0103, reference compound] | only inhibited class I HDAC activity |  |  |  |  |  |  |  |  |  |  |  | 
